Measured values reported in PMC11319731 (Nature Communications, 2024).

Legend:
[1] = tested on: PD-L2, B7H3 (CD276), B7H4, Vista; assay: Western blot of other PD-L1 family proteins in HCT116; type: cell-based; conditions: 5μM Arg6-MPHP, HCT116, WB
[2] = molecular target: PD-L1 in HCT116 cells (Homo sapiens, UniProt Q9NZQ7); assay: Immunofluorescence; type: cell-based; conditions: HCT116, incubation for 10 h, LSCM
Summary of the method: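 HCT116 colon cancer cells were exposed to test peptide carrying an N-terminal Arg6 cell-penetrating hexamer, or to an Arg6-tagged random-sequence control peptide. PD-L1 was labelled with red dye and HSC70 or LAMP2 with green dye, and cells were imaged by laser scanning confocal microscopy (10 h incubation stated for the HSC70 pairing). Intensity profiles were plotted along a line, with colocalization given as Pearson's R.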

Sequence of PD-L1 in HCT116 cells (Q9NZQ7 19-290): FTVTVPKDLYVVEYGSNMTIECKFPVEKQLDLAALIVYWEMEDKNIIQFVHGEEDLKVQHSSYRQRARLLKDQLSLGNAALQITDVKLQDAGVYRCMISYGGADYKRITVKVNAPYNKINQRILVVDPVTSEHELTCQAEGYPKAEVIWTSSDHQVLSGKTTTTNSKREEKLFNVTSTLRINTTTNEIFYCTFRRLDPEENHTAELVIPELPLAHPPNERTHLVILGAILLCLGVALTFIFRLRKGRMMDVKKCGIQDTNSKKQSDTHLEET

colocalization of PD-L1 and HSC70 [2]: conspicuous colocalization
SMILES: C[C@H](O)[C@@H](NC(=O)[C@H]1CCCN1C(=O)[C@@H](CCCCN)NC(=O)[C@@H](CO)NC(=O)[C@@H](Cc1ccc(O)cc1)NC(=O)[C@@H](CC(N)=O)NC(=O)CCOCCOCCOCCNC(=O)[C@H](CCC(N)=O)NC(=O)[C@H](CCCNC(=N)N)NC(=O)[C@H](Cc1ccccc1)NC(=O)[C@H](CCC(=O)O)NC(=O)[C@H](CCCCN)NC(=O)[C@H](CS)NC(=O)[C@H](CCCNC(=N)N)NC(=O)[C@H](CCCNC(=N)N)NC(=O)[C@H](CCCNC(=N)N)NC(=O)[C@H](CCCNC(=N)N)NC(=O)[C@H](CCCNC(=N)N)NC(=O)[C@@H](N)CCCNC(=N)N)C(=O)N[C@H](CC(=O)O)C(=O)N[C@H](CCCNC(=N)N)C(=O)N[C@H](CCC(N)=O)C(=O)N[C@H](Cc1ccc(O)cc1)C(=O)N[C@H](Cc1c[nH]cn1)C(=O)N[C@H](Cc1ccccc1)C(=O)O [Arg6-MPHP]
impact on other PD-L1 family proteins (PD-L2, B7H3 (CD276), B7H4, Vista) [1]: negligible
